MC4R antagonist = blocks human MC4R cAMP signaling | P32245 | MC4R-expressing cells, MTII-stimulated cAMP, LANCE TR-FRET | inhibition, % at 6.5 µM | 0.48% of 360,000 active | AID 540295;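 active means inhibition above its plate's cutoff, the mean of tested wells on that plate plus 3 SD, cut at about 29% in these data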;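 further: 0% = Melanotan II alone and 100% = Melanotan II plus saturating MCL0020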
Target sequence (P32245 whole entry, looked up): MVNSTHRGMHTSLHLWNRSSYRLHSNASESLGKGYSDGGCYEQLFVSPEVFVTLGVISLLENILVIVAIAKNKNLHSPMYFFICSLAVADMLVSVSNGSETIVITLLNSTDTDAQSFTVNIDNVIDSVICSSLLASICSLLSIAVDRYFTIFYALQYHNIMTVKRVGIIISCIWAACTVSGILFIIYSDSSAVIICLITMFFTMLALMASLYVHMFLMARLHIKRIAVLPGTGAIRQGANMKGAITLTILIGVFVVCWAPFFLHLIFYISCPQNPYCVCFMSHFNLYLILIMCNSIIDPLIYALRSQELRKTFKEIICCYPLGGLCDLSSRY
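Material: human MC4R-expressing U2OS cells. Probe or stimulus: Melanotan II challenge. Dosing: 6.5 µM single dose. Times: 30-min compound, 1-h challenge, 1-h detection, room temperature. Technique: TR-FRET with Eu-cAMP and labeled anti-cAMP, 671 nm. Replication: singlicate.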
PG9 binder = PG9 antibody binding by small molecule. TR-FRET gp120-PG9 antibody binding. inhibition, % at 6.7 µM. 0.43% of 360,000 active. AID 624416; in the data active means inhibition above about 8.5%
Rev-erbA mod = modulators of human Rev-erb alpha DNA binding; P20393; Rev-erbα–FITC-DNA binding, fluorescence polarization, 90 min; activity, % at 10 µM; 0.79% of 370,000 active; AID 1259318;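 active means activity above about 14%, limit read from the data; passing the limit was not always enough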;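 further: 0% = DMSO wells with 35 nM protein and 100% = DMSO wells with 750 nM protein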
NTR1 agonist = activates human neurotensin receptor 1; NTR1-U2OS beta-arrestin-GFP spot imaging, agonist mode; P30989; activation, % at 20 µM; 0.17% of 330,000 active; AID 493036;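 active means activation at or above 40% of the spot to cytoplasm intensity ratio, with at least 20 cells analyzed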;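 further: 0% = DMSO without peptide and 100% = 100 nM NTR1 peptide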
MC4R ag barr = agonists of human melanocortin 4 receptor (MC4R) beta-arrestin; AID 540308; activation, % at 8.9 µM; P32245; U2OS MC4R beta-arrestin complementation, luminescence; percent of melanotan II response, DMSO zero; 0.98% of 360,000 active;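 active means activation above a per-plate cutoff, the mean activation of sample wells on that plate plus 3 SD, cut at about 8% in these data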
cAMP nonselect = U2OS forskolin cAMP inhibition counter-screen; 26% of 1,600 active; parental U2OS, LANCE TR-FRET; shares compounds with MC4R antagonist; inhibition, % at 6.5 µM;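 active means mean inhibition over triplicates above the low-control well mean plus 3 SD, set per campaign, cut at about 13% in these data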;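 further: signal is single emission at 671 nm which falls as cellular cAMP rises; 0% = forskolin-stimulated wells and 100% = buffer without forskolin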
MC4R cAMP antag = human MC4R cAMP antagonism confirmation; 27% of 1,600 active; AID 602195; MC4R-expressing cells, MTII-stimulated cAMP, TR-FRET; inhibition, % at 6.5 µM; shares compounds with MC4R antagonist; in the data active means inhibition above about 29%;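 further: 0% = agonist stimulated wells alone and 100% = agonist stimulated wells plus saturating reference antagonist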
* = called active by the depositor; nt = not tested or not shown. Shown are actives, neighbours in structure and some others; about 2.5% of the full set was active somewhere.

SMILES	MC4R antagonist	PG9 binder	Rev-erbA mod	NTR1 agonist	MC4R ag barr	cAMP nonselect	MC4R cAMP antag
COc1ccc(CC(=O)Oc2ccc(Br)cc2F)cc1S(=O)(=O)N1CCOCC1	17	-2	-2	4	-2	nt	nt
COC(=O)C1CN(CCc2ccccc2)CCS(=O)(=O)N1Cc1ccc(C)cc1 (stereo unspecified)	nt	nt	-8	nt	nt	nt	nt
COC(=O)Cn1cnc2c(NC(=O)c3ccccc3)ncnc21	nt	0	1	nt	nt	nt	nt
COc1ccc(-c2nnn(CC(=O)NCc3ccc4c(c3)OCO4)n2)cc1OC	8	-1	8	0	-5	nt	nt
CCN(CC)c1ccc2c(O)cc(=O)oc2c1	4	-2	1	3	-1	nt	nt
COc1ccc(C2CC(c3c(O)cc(C)oc3=O)=NCCS2)c(OC)c1 (stereo unspecified)	-18	nt	nt	0	-2	nt	nt
O=C(Nc1cccc(NC(=O)c2ccc(Br)o2)c1)c1ccccc1	34*	-2	-3	1	-1	1	5
O=C1C(Cl)=C(NCCc2ccccc2)C(=O)c2ccccc21	42*	-1	11	nt	-4	10	-18
COCC(=O)Oc1cc(-c2ccc(C)cc2C)c(OC(=O)COC)c(-c2ccc(C)cc2C)c1	30*	-1	-3	nt	0	8	6
O=C(COC(=O)[C@H](Cc1ccccc1)NC(=O)c1cccs1)Nc1c(Cl)cccc1Cl	31*	-2	1	1	-1	14*	35*
O=C(COC(=O)c1cc(S(=O)(=O)N2CCOCC2)ccc1O)Nc1cc(S(=O)(=O)N2CCCC2)ccc1Cl	30*	-2	3	0	1	4	8
COC(=O)COc1ccc(S(=O)(=O)N2CCN(c3ccccc3F)CC2)cc1	42*	-1	-4	9	-1	14*	33*
COCCCC1CCN(Cc2nc(-c3ccccc3)no2)CC1	30*	-1	1	1	2	0	-7
O=C(NCc1ccc2c(c1)OCO2)c1cc(-c2ccccc2Cl)on1	17	-1	0	0	1	nt	nt
Cc1cc(Sc2nc(N)ncc2[N+](=O)[O-])ncn1	40*	-2	-6	0	-2	20*	35*
CC(C)(C)OC(=O)NCCCCCNC(=O)c1[nH]cnc1C(=O)Nc1cc(Br)ccc1F	33*	0	2	nt	2	4	3
COc1ccc(CCNc2nc(=S)[nH]c3cc(OC)c(OC)cc23)cc1OC	-1	0	0	3	-1	nt	nt
Cc1ccc2c(c1)c1c3n2CCN(C(=O)CCl)C3CCC1 (stereo unspecified)	38*	-6	2	0	1	5	29*
c1ccc(-c2nc(-c3ccc(-c4ccon4)s3)no2)cc1	8	0	10	0	-1	nt	nt
O=C(Nc1cccc(S(=O)(=O)NC2=NCCC2)c1)c1cn(-c2ccccc2)nc1-c1ccc(F)cc1	29*	1	0	1	-3	4	11
O=S1(=O)c2ccc(N3CCN(Cc4ccccc4F)CC3)cc2Oc2ccccc2CN1Cc1cn(Cc2cccc(C(F)(F)F)c2)nn1	nt	nt	11	nt	nt	nt	nt
Cc1ccc(Cl)cc1N1CCN(Cc2nc3c(c(=O)[nH]c(=O)n3C)n2CCc2ccccc2)CC1	8	-2	2	3	-1	nt	nt
O=S(=O)([O-])CCC[N+]1(CC#Cc2ccccc2)CCCCC1	35*	-2	-1	-1	0	-1	4
O=C1CN(C(=O)CSc2nc(-c3ccc(Cl)cc3)cs2)c2ccccc2N1	31*	-2	-1	2	2	-4	-18
Cc1ccc(Nc2nc(N/N=C/c3c[nH]c4ccccc34)nc(N3CCOCC3)n2)cc1	31*	-2	3	31	3	5	19
CC(=O)Nc1ccc(S(=O)(=O)N(C)CC(=O)OCC(=O)NC(C)C23CC4CC(CC(C4)C2)C3)cc1 (stereo unspecified)	30*	-1	-4	4	-2	8	18
CCCOc1ccc(-c2c(C(=O)N/N=C/c3ccccc3)nnn2-c2nonc2N)cc1	30*	-2	-1	2	0	6	10
C[C@H]1[C@@H](N(C)Cc2cccs2)CC[C@@]23CCCN2C(=O)CCC[C@@H]13	nt	nt	-1	nt	nt	nt	nt

Compound activity as filed in PubChem.
